Assay results from different studies.
KIT: Mast/stem cell growth factor receptor Kit (KIT, Homo sapiens, UniProt P10721)
KIT V559D/V654A: Mast/stem cell growth factor receptor Kit (KIT, Homo sapiens, UniProt P10721, V559D/V654A)
KIT T670I/V559D: Mast/stem cell growth factor receptor Kit (KIT, Homo sapiens, UniProt P10721, T670I/V559D)
KIT L576P: Mast/stem cell growth factor receptor Kit (KIT, Homo sapiens, UniProt P10721, L576P)
KIT autoinhibited: Mast/stem cell growth factor receptor Kit, autoinhibited (KIT, Homo sapiens, UniProt P10721)
KIT D816V: Mast/stem cell growth factor receptor Kit (KIT, Homo sapiens, UniProt P10721, D816V)
KIT D816H: Mast/stem cell growth factor receptor Kit (KIT, Homo sapiens, UniProt P10721, D816H)
KIT V559D: Mast/stem cell growth factor receptor Kit (KIT, Homo sapiens, UniProt P10721, V559D)

Structure (SMILES)	target	observed	method	concentration	remaining binding
O=C(Nc1c[nH]nc1C(=O)NC1CCNCC1)c1cc(F)cc(F)c1	KIT	binding	competition with immobilised ligand	1 µM	100%
CN(CCCC(F)(F)F)c1nccc(-c2cnn3ncccc23)n1	KIT V559D/V654A	binding	–	1 µM	100%
CC(C)(C)c1ccc(-c2nc(CBr)nn2-c2cccc(O)c2)cc1	KIT T670I/V559D	cell-free assay	competition with immobilised ligand	10 µM	95%
CN(c1nccc(-c2cnn3ncccc23)n1)C1CC1	KIT	binding	–	1 µM	89%
COc1cnc(Nc2cccc(S(N)(=O)=O)c2)nc1N1CCN(c2ccccc2)CC1	Mast/stem cell growth factor receptor Kit (KIT, Homo sapiens, UniProt P10721, A829P)	binding	competition with immobilised ligand	1 µM	65%
Cc1cnc(Nc2ccc(C(=O)N3CCC(N4CCCC4)CC3)cc2)nc1-c1cc2ccccc2s1	KIT L576P	binding	competition with immobilised ligand	1 µM	1%
CO[C@@H](C)c1c(Nc2ccc([C@@H](N(C)C(=O)C3CCS(=O)(=O)CC3)C(F)(F)F)cc2)cnc2cc(Cl)nn12	KIT T670I/V559D	cell-free assay	competition with immobilised ligand	1 µM	82%
O=C(c1ccc(Nc2nccc(-c3cc4ccccc4s3)n2)cc1)N1CCC(N2CCCC2)CC1	KIT autoinhibited	binding	competition with immobilised ligand	1 µM	66%
N[C@H]1CCN(c2nccc(-c3cnn4ncccc34)n2)C1	KIT autoinhibited	binding	–	1 µM	0%
c1cncc(-c2cccc(Nc3nccc(NC4CCCCC4)n3)c2)c1	KIT	binding	competition with immobilised ligand	10 µM	3.8%
CCc1ccccc1C(=O)Nc1n[nH]c2c(C)c(F)c(C3C(C#N)=C(C)N(C)C(C)=C3C#N)cc12	KIT	cell-free assay	competition with immobilised ligand	1 µM	84%
O=C(NCCCN1CCOCC1)c1ccc(Nc2ncc(Cl)c(-c3ccc(Cl)s3)n2)cc1	KIT	binding	competition with immobilised ligand	1 µM	0.05%
CN1CCN(c2ccc(Nc3nccc(-c4ccccc4)n3)cc2C(F)(F)F)CC1	KIT D816V	binding	–	10 µM	6.8%
O=C(NCCCN1CCOCC1)c1ccc(Nc2nccc(-c3cc4ccccc4s3)n2)cc1	KIT D816H	binding	competition with immobilised ligand	1 µM	20%
C[C@@H]1CCN(c2nccc(-c3cnn4ncccc34)n2)C1	KIT V559D/V654A	binding	–	1 µM	79%
COc1ccc2c(c1)O[C@@H](c1ccc(OC)c(OC)c1)C[C@H]2NC(=O)C1(c2ccc3c(c2)OC(F)(F)O3)CC1	KIT L576P	cell-free assay	competition with immobilised ligand	1 µM	92%
O=C(c1ccc(Nc2ncc(Cl)c(-c3ccc(Cl)s3)n2)cc1)N1CCC(N2CCCC2)CC1	KIT V559D/V654A	binding	competition with immobilised ligand	1 µM	9.3%
C[C@@]1(Cc2ccc(C#N)cc2)C(=O)N(c2cc(Cl)cc(Cl)c2)c2ncc(C(=O)NC3(c4nc(C5CCC5)no4)CC3)n21	KIT V559D	cell-free assay	competition with immobilised ligand	1 µM	99%
CCN1CCN(Cc2ccc(C(=O)Nc3ccc(C)c(Oc4ccc5c(c4)CC(=O)N5)c3)cc2C(F)(F)F)CC1	KIT V559D	binding	competition with immobilised ligand	1 µM	0.4%

Structure (SMILES)	target	observed	method	concentration	remaining binding
CNC(=O)[C@@H]1CC[C@@H](n2c(-c3ccc4cnccc4c3)nc3ccc(C(=O)NCc4cccc(C(N)=O)c4)cc32)C1	KIT	binding	competition with immobilised ligand	1 µM	100%
CCC(=O)N[C@H]1CC[C@@H](C(=O)N(C)c2ccc(-c3nc4ccccc4o3)cc2)C1	KIT D816V	cell-free assay	competition with immobilised ligand	1 µM	86%
C=CC(=O)N1CCC(C(=O)NCC(=O)N2CCN(c3nc(-c4cnc(N)nc4C(F)F)nc(N4CCOCC4)n3)CC2)CC1	KIT T670I/V559D	binding	competition with immobilised ligand	1 µM	82%
COc1ncc2cc3ccccc3nc2c1C#N	KIT D816H	cell-free assay	competition with immobilised ligand	5 µM	100%
COc1cnc(Nc2cccc(S(N)(=O)=O)c2)nc1N1CCN(c2ccccc2)C(=O)C1	KIT T670I/V559D	binding	competition with immobilised ligand	1 µM	100%
CN(C)c1nccc(-c2cnc3ncccn23)n1	KIT T670I/V559D	binding	–	1 µM	92%
CN1CCN(c2ccc(Nc3nccc(-c4cccc([N+](=O)[O-])c4)n3)cc2C(F)(F)F)CC1	KIT T670I/V559D	binding	–	10 µM	0.15%
Nc1ncc2c(n1)-c1c([nH]c3ccc(C#CC4CC4)cc13)CCCC2	KIT V559D/V654A	binding	competition with immobilised ligand	1 µM	100%
Cc1cc(NC(=O)c2cccc(S(F)(F)(F)(F)F)c2)cc(-n2ccn3nc(-c4cccnc4)cc23)c1	KIT L576P	cell-free assay	competition with immobilised ligand	1 µM	100%
Cc1cnn2ncc(-c3ccnc(N(C)C)n3)c2c1	KIT L576P	binding	–	1 µM	100%
O=C(NCC1CCOCC1)c1n[nH]cc1NC(=O)c1c(F)cccc1F	KIT V559D	binding	competition with immobilised ligand	1 µM	100%
Cc1nc(NC(=O)N2CCC[C@H]2C(N)=O)sc1-c1ccnc(C(C)(C)C(F)(F)F)c1	KIT autoinhibited	binding	competition with immobilised ligand	10 µM	100%
C[C@@H](c1ccc(-n2cnc3c(N)ncnc32)cc1)N1CCc2nn(C)c(Cc3ccccc3)c2C1=O	KIT V559D	binding	competition with immobilised ligand	0.1 µM	32%
O=C(c1ccc(Nc2ncc(Cl)c(-c3cc4ccccc4s3)n2)cc1)N1CCC(N2CCCC2)CC1	KIT L576P	binding	competition with immobilised ligand	1 µM	4.5%
CC1CCCN1c1nccc(-c2cnn3ncccc23)n1 (stereo not shown)	KIT L576P	binding	–	1 µM	100%
COc1cc(-c2cn(C3CCc4ccccc4N(CC(F)(F)F)C3=O)nn2)ccc1-n1ccc(C)n1 (stereo not shown)	KIT autoinhibited	cell-free assay	competition with immobilised ligand	1 µM	100%
COc1ccnn2ncc(-c3ccnc(N(C)C)n3)c12	KIT V559D	binding	–	1 µM	100%
COc1cc(-c2cn(C3CCc4c(F)cccc4N(CC(F)(F)F)C3=O)nn2)ccc1-n1cnc(C)c1 (stereo not shown)	KIT L576P	cell-free assay	competition with immobilised ligand	1 µM	100%
